# Legend:
# Cavia porcellus [1] = species: Cavia porcellus; assay: In vitro functional efficacy determined by maximal contraction of isolated guinea pig gallbladder at 1 uM concentration of compound relative to CCK-8 at 1 uM
# Procedure, shortened: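 Isolated guinea pig gallbladder exposed to test ligand for 30 min at 37 °C. Maximal contraction at a single compound concentration is expressed relative to the CCK-8 contraction, set at 100%. Selective CCK-A antagonist MK-329 was used to check reversal of agonist responses.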
# Rattus norvegicus [2] = assay: In vivo anoretic efficacy in the rat conditioned feeder assay measured as dose that produced half maximal response; assay type: functional
# Procedure, shortened: (§1)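 Fasted rats in a conditioned-feeder model, dosed intraperitoneally; food intake measured at 30 min versus control animals. %Max is the percentage reduction in intake at 10 µmol/kg (CCK-8 at 0.5 µmol/kg). ED50 is the dose producing 50% of the maximal response seen at 10 µmol/kg.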
# Cavia porcellus [3] = species: Cavia porcellus; assay: Concentration at which 50% of the maximal contraction was observed for % CCK; assay type: functional
# Procedure, shortened: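 Isolated guinea pig gallbladder strips incubated with test ligand 30 min at 37 °C; contraction read as efficacy relative to CCK-8 (1 µM) = 100%. Single-concentration efficacy taken at 30 µM. Full dose–response curves run for ligands giving >40% of the CCK-8 response; ED50 is the concentration giving 50% of maximal contraction. Agonism checked for reversal by CCK-A antagonist MK-329.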
# Rattus norvegicus [4] = assay: Percentage maximal response in rats at 10 umol/kg administered intraperitoneally; assay type: functional; procedure, shortened: as §1
SMILES,inhibition at 1 µM (Cavia porcellus [1]) [%],ED50 (Rattus norvegicus [2]) [nmol/kg],ED50 (Cavia porcellus [3]) [nM],Max (Rattus norvegicus [4]) [%]
COc1ccc(N(C(=O)CN2C(=O)C(Cc3n[nH]c4ccccc34)N=C(c3ccccc3)c3ccccc32)C(C)C)cc1 (configuration not stated),27,,,
COc1ccc(N(C(=O)CN2C(=O)C(NC(=O)Nc3cccc(C(=O)O)c3)[N+]([O-])=C(C3CCCCC3)c3ccccc32)C(C)C)cc1 (configuration not stated),,80,3,69
COc1ccc(N(C(=O)CN2C(=O)C(NC(=O)Nc3ccccc3)[N+]([O-])=C(C)c3ccccc32)C(C)C)cc1 (configuration not stated),,,202,
COc1ccc(N(C(=O)CN2C(=O)C(NC(=O)Nc3ccccc3)[N+]([O-])=C(C3CCCCC3)c3ccccc32)C(C)C)cc1 (configuration not stated),,25,342,75
COc1ccc(N(C(=O)CN2C(=O)C(CC(=O)Nc3ccccc3)N=C(c3ccccc3)c3ccccc32)C(C)C)cc1 (configuration not stated),,,1100,
COc1ccc(N(C(=O)CN2C(=O)C(NC(=O)Nc3ccccc3)N=C(C)c3ccccc32)C(C)C)cc1 (configuration not stated),,,296,
CC(C)N(C(=O)CN1C(=O)C(Cc2c[nH]c3ccccc23)N=C(c2ccccc2)c2ccccc21)c1ccccc1 (configuration not stated),,,41,
COc1ccc(N(C(=O)CN2C(=O)C(NC(=O)c3cc4ccccc4[nH]3)[N+]([O-])=C(C3CCCCC3)c3ccccc32)C(C)C)cc1 (configuration not stated),,,131,
COc1ccc(N(C(=O)CN2C(=O)C(NC(=O)Nc3ccccc3)N=C(C3CCCCC3)c3ccccc32)C(C)C)cc1 (configuration not stated),,,233,
COc1ccc(N(C(=O)CN2C(=O)C(Cc3n[nH]c4ccccc34)[N+]([O-])=C(c3ccccc3)c3ccccc32)C(C)C)cc1 (configuration not stated),,150,13,79
COc1ccc(N(C(=O)CN2C(=O)C(NC(=O)Nc3cccc(C(=O)O)c3)N=C(c3ccccc3)c3ccccc32)C(C)C)cc1 (configuration not stated),27,,,

# Source: ChEMBL document CHEMBL1134248, “1,4-Benzodiazepine peripheral cholecystokinin (CCK-A) receptor agonists” (2001)
